FXIIa inh: inhibitors of human coagulation factor XIIa; P00748; purified FXIIa, Boc-QGR-AMC fluorogenic substrate, 2 h; inhibition, % at 5 µM; 0.3% of 220,000 active; in the data active = inhibition above about 40%;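 also: 0% = enzyme with no compound and 100% = blank without enzyme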
STAT3 act: STAT3 signaling activation | 0.91% of 190,000 active | activation (% of control), % at 5.6 µM | U3A cells, IL-6 STAT3-luciferase reporter, luminescence; 100% = signal with IL-6 EC80 alone;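 active = activation above the screen-wide mean of compound activation plus 3 SD, cut at about 130% in these data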;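 also: 0% = background luminescence of wells with medium and substrate only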
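Detection: reporter luminescence signal / Assay system: STAT1-lacking human U3A cells, STAT3 luciferase reporter / Incubation: compound pre-incubation 1 h before IL-6, then 6 h stimulation at 37 °C / Control set: IL-6-only high control / Read-out: % activation relative to IL-6 control / Probe or stimulus: Interleukin-6, 33 ng/mL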
thrombin 1536: blocks human thrombin protease activity | inhibition, % at 5 µM | 0.26% of 220,000 active | alpha-thrombin, Boc-VPR-AMC fluorogenic substrate cleavage;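 active = inhibition at or above 40%; inactive = inhibition below 40%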;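 also: 0% = enzyme with no compound and 100% = wells without enzyme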
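System: human alpha-thrombin protein; Compound dosing: one concentration per compound, 5 µM, with 0.2% DMSO; Timing: reaction at room temperature; Technique: AMC fluorescence, 355/460 nm; Controls: enzyme without compound as high, wells lacking enzyme as low.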
FXIa inh: blocks human coagulation factor XIa protease activity. P03951. purified FXIa, Boc-Glu-Ala-Arg-AMC fluorogenic substrate. inhibition, % at 5 µM. 0.14% of 220,000 active. AID 798;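 active = inhibition of at least 40%; inactive = inhibition below 40%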;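 also: fluorescence of freed AMC excited at 355 nm; 0% = enzyme without compound and 100% = no enzyme blank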
KLK5 inh: blocks human kallikrein 5 protease activity; inhibition, % at 5 µM; Q9Y337; recombinant hK5, fluorogenic AMC substrate cleavage; 0.59% of 210,000 active;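 active = inhibition of 40% or more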;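 also: 0% = enzyme controls without compound and 100% = no-enzyme blanks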
AHR activator: activates the human aryl hydrocarbon receptor; AHR-responsive luciferase reporter cells, luminescence; activation, % at 5 µM; 2.5% of 320,000 active; in the data active = activation above about 47%;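 also: 0% = vehicle wells and 100% = reference agonist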
Target sequence (P35869 whole entry, looked up): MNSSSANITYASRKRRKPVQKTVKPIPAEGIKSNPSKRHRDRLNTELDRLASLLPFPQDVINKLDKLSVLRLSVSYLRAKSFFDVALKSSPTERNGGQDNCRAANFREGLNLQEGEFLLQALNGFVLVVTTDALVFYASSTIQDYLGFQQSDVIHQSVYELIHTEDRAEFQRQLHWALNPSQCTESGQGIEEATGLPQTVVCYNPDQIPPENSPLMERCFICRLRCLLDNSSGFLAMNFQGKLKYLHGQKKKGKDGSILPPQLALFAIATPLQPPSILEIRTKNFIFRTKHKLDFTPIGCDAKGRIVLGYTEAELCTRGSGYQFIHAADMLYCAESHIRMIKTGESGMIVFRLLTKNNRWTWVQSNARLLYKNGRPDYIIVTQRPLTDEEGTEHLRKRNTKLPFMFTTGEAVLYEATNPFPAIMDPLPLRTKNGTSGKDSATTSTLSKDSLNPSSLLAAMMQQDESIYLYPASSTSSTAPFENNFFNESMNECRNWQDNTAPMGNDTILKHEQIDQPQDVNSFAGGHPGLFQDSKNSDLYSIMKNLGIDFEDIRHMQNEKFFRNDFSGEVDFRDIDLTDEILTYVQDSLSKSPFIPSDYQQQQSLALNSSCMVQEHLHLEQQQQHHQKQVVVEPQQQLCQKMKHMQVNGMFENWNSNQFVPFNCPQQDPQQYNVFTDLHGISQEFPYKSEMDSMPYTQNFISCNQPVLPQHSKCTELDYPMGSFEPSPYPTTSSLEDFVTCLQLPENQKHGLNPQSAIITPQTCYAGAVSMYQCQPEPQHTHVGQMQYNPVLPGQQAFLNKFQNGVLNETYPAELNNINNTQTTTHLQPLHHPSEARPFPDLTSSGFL
AHR act cf: human AHR activation, confirmation; human cells, AHR-responsive luciferase reporter, luminescence; activation, % at 9 µM; 87% of 2,300 active; shares compounds with AHR activator; AID 2845; in the data active = activation above about 49%;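 also: HepG2 hepatoma cells carrying a DRE-driven firefly luciferase reporter; 0% = vehicle wells and 100% = reference agonist wells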
PXR act counter: activates human PXR in AHR activator counter-screen; shares compounds with AHR activator; cell-based PXR reporter, luciferase luminescence; activation, % at 11.6 µM; 88% of 2,300 active; AID 434939; in the data active = activation above about 11%;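 also: human hepatoma DPX-2 cells expressing full-length human PXR; 0% = DMSO and 100% = reference agonist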
* = called active by the depositor; . = no result shown. An excerpt weighted towards active compounds, which were near 3.5% of everything screened.

SMILES	FXIIa inh	STAT3 act	thrombin 1536	FXIa inh	KLK5 inh	AHR activator	AHR act cf	PXR act counter
Cc1ccc(N/N=C(\C#N)C(=N)N2CCOCC2)cc1	18.4	113.6	2.5	7.8	-15.1	122.7*	115.3*	16.5*
CCCCNS(=O)(=O)c1ccc2nc(-c3cccs3)cc(C(=O)NCC(OC)OC)c2c1	-1.1	104.9	-4.8	1.6	-34.8	4.7	.	.
CCN(CC)C(=S)Nc1ccc(OC)cc1	7.1	97.4	-5.5	0.2	-30.2	1.3	.	.
Cc1cccc(NC(=S)NN(Cc2ccccc2)c2ccccc2)c1C	11.4	98.0	3.5	7.0	-6.8	115.6*	108.3*	213.5*
COc1cccc(C#Cc2c(C=O)n(C)c3ccccc23)c1	.	.	.	.	.	110.4*	130.4*	43.2*
Cc1ccc2c(c1)NC(=O)C(CC(=O)NCCCN1CCCC1)O2 (stereo unspecified)	10.9	102.8	-3.0	0.1	6.4	-0.6	.	.
O=C(COC(=O)Cn1cnc2ccccc21)Nc1cc2c(cc1Cl)C(=O)c1ccccc1C2=O	9.7	112.8	-5.2	-0.9	7.5	83.6*	145.5*	27.0*
COC1=C(Nc2ccc(C)cc2)C(=O)c2ccccc2C1=O	-0.9	112.4	-7.8	-0.7	-6.8	18.2	.	.
O=C(Cn1nc(CNc2ccc(Br)cc2)[n+]2c1CCCCC2)c1ccc([N+](=O)[O-])cc1	7.7	.	2.3	0.5	-1.3	26.1	.	.
CCOC(=O)c1c(NC(=O)c2cc(-c3ccc(O)cc3)on2)sc(C(C)=O)c1C	9.6	102.4	-3.1	2.4	-15.1	-2.7	.	.
Nc1cccc(-c2nc3ccccc3s2)c1	-18.9	103.5	-11.3	-5.8	-0.9	115.9*	96.3*	8.0
O=C(NC(=S)N1CCCc2ccccc21)c1ccc(Br)cc1	14.6	133.2*	-5.7	8.4	-4.3	87.9*	84.1*	19.6*
CC(Oc1cccc(Cl)c1)C(=O)Nc1nc(-c2ccccn2)cs1 (stereo unspecified)	.	.	.	.	.	14.9	.	.
Clc1ccccc1-c1nc(-c2cccnc2)no1	14.8	119.8	15.9	9.1	56.9*	105.4*	123.1*	13.8*
Cc1cc(-c2nc3ccccc3o2)c2ccccc2n1	-9.5	96.3	-3.1	-3.0	-0.4	104.6*	134.7*	10.6*
Clc1ncccc1-c1nc2ccccc2s1	6.1	100.2	-3.8	0.1	2.5	10.4	.	.
CCc1noc(C)c1C(=O)Nc1nc(-c2ccc(F)cc2)c(C)s1	.	.	.	.	.	94.8*	84.6*	27.6*
COc1ccc(/C=N/NC(=O)c2cc(-c3ccccc3)nc3ccccc23)c(OC)c1	.	.	.	.	.	24.7	.	.
O=C(NCc1cccnc1)c1ccc(COc2ccc(Cl)cc2Cl)o1	10.4	118.5	3.8	-1.3	-4.2	19.8	.	.
O=C(Nc1nc2c(Cl)cccc2s1)c1ccc(Br)o1	17.1	88.2	3.9	3.8	-18.4	102.1*	105.5*	66.6*
CCOc1ccc2nc(NC(=O)Nc3cccs3)sc2c1	7.8	89.2	-1.9	-1.3	-15.2	95.6*	90.2*	12.0*
O=[N+]([O-])c1cccc(-c2nc(-c3ccccc3)c(-c3cccs3)[nH]2)c1	9.8	96.1	-3.1	-7.1	19.8	23.5	.	.
Cc1cc(C(=O)NNC(=S)NC(C)c2ccccc2)c2ccccc2n1 (stereo unspecified)	11.9	100.4	2.0	3.0	-191.7	1.0	.	.
Fc1ccc2nc(Nc3ccccc3)sc2c1	-2.9	97.2	-11.5	-2.4	-5.5	26.0	.	.
Cc1cccc2sc(NNC(=O)C3COc4ccccc4O3)nc12 (stereo unspecified)	0.1	113.2	-0.8	-3.8	-74.5	94.5*	41.0	19.8*
SMILES	FXIIa inh	STAT3 act	thrombin 1536	FXIa inh	KLK5 inh	AHR activator	AHR act cf	PXR act counter
COc1ccc(OC)c(C(C)NC(=O)Nc2cccc(C(C)=O)c2)c1 (stereo unspecified)	12.2	109.1	2.0	2.3	.	21.5	.	.
Brc1ccc(-c2noc(-c3ccccn3)n2)o1	.	.	.	.	.	101.4*	71.2*	25.0*
CCOc1cc(-c2nc3ccccc3s2)ccc1O	-5.2	.	-8.8	-4.7	-7.2	1.7	.	.
CC1CCN(S(=O)(=O)c2ccc3c(c2)c(=O)c(C(=O)NCc2ccco2)cn3C)CC1	8.7	102.9	14.6	-2.3	-8.2	1.5	.	.
Cc1nnc(Nc2ccc3c(c2)OCO3)c2ccccc12	11.3	110.2	-4.6	-1.4	2.6	84.5*	105.2*	160.5*
c1ccc2sc(NC3=NCN(CCN4CCOCC4)CN3)nc2c1	13.4	90.7	-2.1	-0.7	3.8	4.3	.	.
COc1ccc(C(=O)CC(=O)C(=O)Nc2ccc(C)c(Cl)c2)cc1	.	.	.	.	.	1.1	.	.
CCN(CC)S(=O)(=O)c1ccc2c(c1)N(CC(=O)Nc1ccc(NC(C)=O)cc1)C(=O)CO2	.	.	.	.	.	2.6	.	.
COc1ccc(-c2nc3ccccc3s2)cc1O	-1.9	24.8	2.8	-6.6	-17.4	82.3*	76.3*	11.0*
Cc1cc(C)nc(N/N=C/C2=C(N3CCOCC3)C(=C\c3ccc(Cl)cc3)/CC2)n1	-3.6	106.7	-7.6	-3.7	-9.7	90.1*	125.6*	12.4*
COc1ccc(NC(=O)CSc2nnnn2-c2ccccc2OC)c(OC)c1	.	.	.	.	.	1.8	.	.
O=C1c2ccccc2-c2nc3ccccc3nc21	6.0	104.4	-9.8	-5.8	-16.1	114.8*	148.9*	.
Cc1ccnc2ccc(-c3nc4ccccc4o3)cc12	-15.5	152.6*	-1.3	-10.8	-9.6	86.6*	183.0*	54.1*
O=C(Nc1ccc(Br)cc1)c1cc(-c2ccncc2)nc2ccccc12	.	.	.	.	.	109.4*	97.0*	12.0*
COc1ccc(C#Cc2ccc3c(c2)c(=O)c2ccccc2n3C)cc1	.	.	.	.	.	91.2*	102.6*	14.1*
CCOC(=O)c1csc(NC(=O)c2ccc3c(c2)OCCO3)n1	.	.	.	.	.	-8.1	.	.
Cc1c(C(=O)NCc2ccccc2CN2CCCC2)oc2c(F)cccc12	.	.	.	.	.	80.3*	95.4*	38.5*
CC(C)CSC1=NSC2=NC(=O)/C(=C\c3coc4ccccc4c3=O)C(=N)N12	9.2	100.5	-1.1	5.1	-4.4	80.9*	17.3	18.1*
Clc1ccc2c(NCc3cccs3)ncnc2c1	.	.	.	.	.	21.9	.	.
Cc1noc(NC(=O)c2cccc(Cl)c2Cl)c1C#N	8.3	93.2	.	2.8	-1.6	0.7	.	.
COc1cc(C#Cc2c(-c3cncn3C)n(C)c3ccc(-c4ccc5[nH]ccc5c4)cc23)cc(OC)c1	.	.	.	.	.	104.7*	79.6*	28.2*
CNC(=S)N/N=C/c1cn(CCOc2ccccc2OC)c2ccccc12	9.0	99.3	-5.4	4.1	-7.8	80.3*	61.9*	109.8*
COc1ccccc1N(CC(O)Cn1c(C)nc2ccccc21)S(=O)(=O)c1ccccc1 (stereo unspecified)	13.4	108.4	-4.5	11.2	-10.1	-1.2	.	.
Cc1ccc(S(=O)(=O)/N=C/N(C)C)cc1	7.3	115.5	-9.7	7.0	-26.0	-1.9	.	.
O=C(NC(=S)Nc1ccc2cn[nH]c2c1)c1ccccc1	11.3	112.8	-10.1	-2.2	0.8	83.7*	80.8*	75.3*

Compound activity: PubChem, several laboratories
